Measured values published in ChEMBL document CHEMBL2417539, “1-substituted (Dibenzo[b,d]thiophen-4-yl)-2-morpholino-4H-chromen-4-ones endowed with dual DNA-PK/PI3-K inhibitory activity” (J Med Chem, 2013).

tested on: HeLa; test: Antiproliferative activity against human HeLa cells assessed as cell survival ratio at 0.1 uM treated 1 hr before 2Gy ionizing radiation measured after 6 to 8 days by DMR clonogenic assay; format: functional
Method in brief: (§1)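 HeLa cells seeded in 6-well dishes, incubated overnight at 37 °C/5% CO2, pre-treated 1 h with vehicle or inhibitor (0.1 or 0.5 μM), then given 2 Gy X-ray IR and held overnight. Medium then replaced without compound and culture continued 6-8 days. Colonies Giemsa-stained and counted automatically. DMR = % survival (vehicle, 2 Gy) / % survival (compound, 2 Gy).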

Row | SMILES | Ratio
1 | CCN(CC)CC(=O)Nc1ccc(-c2cccc3c(=O)cc(N4CCOCC4)oc23)c2sc3ccccc3c12 | 1.2
2 | O=C(CN1CCN(c2ccc(F)cc2)CC1)Nc1ccc(-c2cccc3c(=O)cc(N4CCOCC4)oc23)c2sc3ccccc3c12 | 1
3 | C[C@@H]1CN(CCC(=O)Nc2ccc(-c3cccc4c(=O)cc(N5CCOCC5)oc34)c3sc4ccccc4c23)C[C@H](C)O1 | 2.4
4 | CCN(CCC(=O)Nc1ccc(-c2cccc3c(=O)cc(N4CCOCC4)oc23)c2sc3ccccc3c12)Cc1ccncc1 | 1
5 | COC(=O)[C@H](CO)NCCOc1ccc(-c2cccc3c(=O)cc(N4CCOCC4)oc23)c2sc3ccccc3c12 | 2.9
6 | NCCNCCC(=O)Nc1ccc(-c2cccc3c(=O)cc(N4CCOCC4)oc23)c2sc3ccccc3c12 | 1.2
7 | CN1CCCC1CCNCCC(=O)Nc1ccc(-c2cccc3c(=O)cc(N4CCOCC4)oc23)c2sc3ccccc3c12 (stereo not given) | 1.3
8 | O=C(CCN1CCCCC1)Nc1ccc(-c2cccc3c(=O)cc(N4CCOCC4)oc23)c2sc3ccccc3c12 | 1.9
9 | O=C(CN(CCO)CCO)Nc1ccc(-c2cccc3c(=O)cc(N4CCOCC4)oc23)c2sc3ccccc3c12 | 1.1
10 | O=C(CCN1CCN(CCOCCO)CC1)Nc1ccc(-c2cccc3c(=O)cc(N4CCOCC4)oc23)c2sc3ccccc3c12 | 1.1
11 | O=c1cc(N2CCOCC2)oc2c(-c3ccc(OCCN4CCCCC4)c4c3sc3ccccc34)cccc12 | 1.4
12 | O=C(CCN1CCN(c2ncccn2)CC1)Nc1ccc(-c2cccc3c(=O)cc(N4CCOCC4)oc23)c2sc3ccccc3c12 | 1.6
13 | O=C(CN1CCCNCC1)Nc1ccc(-c2cccc3c(=O)cc(N4CCOCC4)oc23)c2sc3ccccc3c12 | 1.4
14 | O=C(CN1CCNCC1)Nc1ccc(-c2cccc3c(=O)cc(N4CCOCC4)oc23)c2sc3ccccc3c12 | 1.4
15 | CC(C)N1CCN(C(=O)COc2ccc(-c3cccc4c(=O)cc(N5CCOCC5)oc34)c3sc4ccccc4c23)CC1 | 1.3
16 | O=C(CCNCCN1CCOCC1)Nc1ccc(-c2cccc3c(=O)cc(N4CCOCC4)oc23)c2sc3ccccc3c12 | 1.3
17 | O=C(CCN1CCN(CCO)CC1)Nc1ccc(-c2cccc3c(=O)cc(N4CCOCC4)oc23)c2sc3ccccc3c12 | 1
18 | O=C(CN1CCN(c2ccccn2)CC1)Nc1ccc(-c2cccc3c(=O)cc(N4CCOCC4)oc23)c2sc3ccccc3c12 | 1.8
19 | CC(=O)N1CCN(CC(=O)Nc2ccc(-c3cccc4c(=O)cc(N5CCOCC5)oc34)c3sc4ccccc4c23)CC1 | 1.4
20 | O=C(CCNCCN1CCCCC1)Nc1ccc(-c2cccc3c(=O)cc(N4CCOCC4)oc23)c2sc3ccccc3c12 | 1

tested on: HeLa; test: Antiproliferative activity against human HeLa cells assessed as cell survival ratio at 0.5 uM treated 1 hr before 2Gy ionizing radiation measured after 6 to 8 days by DMR clonogenic assay; format: functional; method in brief: as §1

Row | SMILES | Ratio
21 | CCN(CC)CC(=O)Nc1ccc(-c2cccc3c(=O)cc(N4CCOCC4)oc23)c2sc3ccccc3c12 | 3.7
22 | O=C(CN1CCN(c2ccc(F)cc2)CC1)Nc1ccc(-c2cccc3c(=O)cc(N4CCOCC4)oc23)c2sc3ccccc3c12 | 4.9
23 | C[C@@H]1CN(CCC(=O)Nc2ccc(-c3cccc4c(=O)cc(N5CCOCC5)oc34)c3sc4ccccc4c23)C[C@H](C)O1 | 9.3
24 | CCN(CCC(=O)Nc1ccc(-c2cccc3c(=O)cc(N4CCOCC4)oc23)c2sc3ccccc3c12)Cc1ccncc1 | 1.6
25 | COC(=O)[C@H](CO)NCCOc1ccc(-c2cccc3c(=O)cc(N4CCOCC4)oc23)c2sc3ccccc3c12 | 10.5
26 | NCCNCCC(=O)Nc1ccc(-c2cccc3c(=O)cc(N4CCOCC4)oc23)c2sc3ccccc3c12 | 1.4
27 | CN1CCCC1CCNCCC(=O)Nc1ccc(-c2cccc3c(=O)cc(N4CCOCC4)oc23)c2sc3ccccc3c12 (stereo not given) | 1.2
28 | O=C(CCN1CCCCC1)Nc1ccc(-c2cccc3c(=O)cc(N4CCOCC4)oc23)c2sc3ccccc3c12 | 5
29 | O=C(CN(CCO)CCO)Nc1ccc(-c2cccc3c(=O)cc(N4CCOCC4)oc23)c2sc3ccccc3c12 | 1.9
30 | O=C(CCN1CCN(CCOCCO)CC1)Nc1ccc(-c2cccc3c(=O)cc(N4CCOCC4)oc23)c2sc3ccccc3c12 | 1
31 | O=c1cc(N2CCOCC2)oc2c(-c3ccc(OCCN4CCCCC4)c4c3sc3ccccc34)cccc12 | 3.5
32 | O=C(CCN1CCN(c2ncccn2)CC1)Nc1ccc(-c2cccc3c(=O)cc(N4CCOCC4)oc23)c2sc3ccccc3c12 | 7.1
33 | O=C(CN1CCCNCC1)Nc1ccc(-c2cccc3c(=O)cc(N4CCOCC4)oc23)c2sc3ccccc3c12 | 1.5
34 | O=C(CN1CCNCC1)Nc1ccc(-c2cccc3c(=O)cc(N4CCOCC4)oc23)c2sc3ccccc3c12 | 5
35 | CC(C)N1CCN(C(=O)COc2ccc(-c3cccc4c(=O)cc(N5CCOCC5)oc34)c3sc4ccccc4c23)CC1 | 3.1
36 | O=C(CCNCCN1CCOCC1)Nc1ccc(-c2cccc3c(=O)cc(N4CCOCC4)oc23)c2sc3ccccc3c12 | 1.9
37 | O=C(CCN1CCN(CCO)CC1)Nc1ccc(-c2cccc3c(=O)cc(N4CCOCC4)oc23)c2sc3ccccc3c12 | 1.2
38 | O=C(CN1CCN(c2ccccn2)CC1)Nc1ccc(-c2cccc3c(=O)cc(N4CCOCC4)oc23)c2sc3ccccc3c12 | 9.9
39 | CC(=O)N1CCN(CC(=O)Nc2ccc(-c3cccc4c(=O)cc(N5CCOCC5)oc34)c3sc4ccccc4c23)CC1 | 4.8
40 | O=C(CCNCCN1CCCCC1)Nc1ccc(-c2cccc3c(=O)cc(N4CCOCC4)oc23)c2sc3ccccc3c12 | 3.3

molecular target: DNA-dependent protein kinase catalytic subunit (Homo sapiens, UniProt P78527); test: Inhibition of human DNA-PK using GST-tagged p53N66 as substrate after 1 hr by ELISA-based chemiluminiscence assay
Sequence (P78527 whole entry): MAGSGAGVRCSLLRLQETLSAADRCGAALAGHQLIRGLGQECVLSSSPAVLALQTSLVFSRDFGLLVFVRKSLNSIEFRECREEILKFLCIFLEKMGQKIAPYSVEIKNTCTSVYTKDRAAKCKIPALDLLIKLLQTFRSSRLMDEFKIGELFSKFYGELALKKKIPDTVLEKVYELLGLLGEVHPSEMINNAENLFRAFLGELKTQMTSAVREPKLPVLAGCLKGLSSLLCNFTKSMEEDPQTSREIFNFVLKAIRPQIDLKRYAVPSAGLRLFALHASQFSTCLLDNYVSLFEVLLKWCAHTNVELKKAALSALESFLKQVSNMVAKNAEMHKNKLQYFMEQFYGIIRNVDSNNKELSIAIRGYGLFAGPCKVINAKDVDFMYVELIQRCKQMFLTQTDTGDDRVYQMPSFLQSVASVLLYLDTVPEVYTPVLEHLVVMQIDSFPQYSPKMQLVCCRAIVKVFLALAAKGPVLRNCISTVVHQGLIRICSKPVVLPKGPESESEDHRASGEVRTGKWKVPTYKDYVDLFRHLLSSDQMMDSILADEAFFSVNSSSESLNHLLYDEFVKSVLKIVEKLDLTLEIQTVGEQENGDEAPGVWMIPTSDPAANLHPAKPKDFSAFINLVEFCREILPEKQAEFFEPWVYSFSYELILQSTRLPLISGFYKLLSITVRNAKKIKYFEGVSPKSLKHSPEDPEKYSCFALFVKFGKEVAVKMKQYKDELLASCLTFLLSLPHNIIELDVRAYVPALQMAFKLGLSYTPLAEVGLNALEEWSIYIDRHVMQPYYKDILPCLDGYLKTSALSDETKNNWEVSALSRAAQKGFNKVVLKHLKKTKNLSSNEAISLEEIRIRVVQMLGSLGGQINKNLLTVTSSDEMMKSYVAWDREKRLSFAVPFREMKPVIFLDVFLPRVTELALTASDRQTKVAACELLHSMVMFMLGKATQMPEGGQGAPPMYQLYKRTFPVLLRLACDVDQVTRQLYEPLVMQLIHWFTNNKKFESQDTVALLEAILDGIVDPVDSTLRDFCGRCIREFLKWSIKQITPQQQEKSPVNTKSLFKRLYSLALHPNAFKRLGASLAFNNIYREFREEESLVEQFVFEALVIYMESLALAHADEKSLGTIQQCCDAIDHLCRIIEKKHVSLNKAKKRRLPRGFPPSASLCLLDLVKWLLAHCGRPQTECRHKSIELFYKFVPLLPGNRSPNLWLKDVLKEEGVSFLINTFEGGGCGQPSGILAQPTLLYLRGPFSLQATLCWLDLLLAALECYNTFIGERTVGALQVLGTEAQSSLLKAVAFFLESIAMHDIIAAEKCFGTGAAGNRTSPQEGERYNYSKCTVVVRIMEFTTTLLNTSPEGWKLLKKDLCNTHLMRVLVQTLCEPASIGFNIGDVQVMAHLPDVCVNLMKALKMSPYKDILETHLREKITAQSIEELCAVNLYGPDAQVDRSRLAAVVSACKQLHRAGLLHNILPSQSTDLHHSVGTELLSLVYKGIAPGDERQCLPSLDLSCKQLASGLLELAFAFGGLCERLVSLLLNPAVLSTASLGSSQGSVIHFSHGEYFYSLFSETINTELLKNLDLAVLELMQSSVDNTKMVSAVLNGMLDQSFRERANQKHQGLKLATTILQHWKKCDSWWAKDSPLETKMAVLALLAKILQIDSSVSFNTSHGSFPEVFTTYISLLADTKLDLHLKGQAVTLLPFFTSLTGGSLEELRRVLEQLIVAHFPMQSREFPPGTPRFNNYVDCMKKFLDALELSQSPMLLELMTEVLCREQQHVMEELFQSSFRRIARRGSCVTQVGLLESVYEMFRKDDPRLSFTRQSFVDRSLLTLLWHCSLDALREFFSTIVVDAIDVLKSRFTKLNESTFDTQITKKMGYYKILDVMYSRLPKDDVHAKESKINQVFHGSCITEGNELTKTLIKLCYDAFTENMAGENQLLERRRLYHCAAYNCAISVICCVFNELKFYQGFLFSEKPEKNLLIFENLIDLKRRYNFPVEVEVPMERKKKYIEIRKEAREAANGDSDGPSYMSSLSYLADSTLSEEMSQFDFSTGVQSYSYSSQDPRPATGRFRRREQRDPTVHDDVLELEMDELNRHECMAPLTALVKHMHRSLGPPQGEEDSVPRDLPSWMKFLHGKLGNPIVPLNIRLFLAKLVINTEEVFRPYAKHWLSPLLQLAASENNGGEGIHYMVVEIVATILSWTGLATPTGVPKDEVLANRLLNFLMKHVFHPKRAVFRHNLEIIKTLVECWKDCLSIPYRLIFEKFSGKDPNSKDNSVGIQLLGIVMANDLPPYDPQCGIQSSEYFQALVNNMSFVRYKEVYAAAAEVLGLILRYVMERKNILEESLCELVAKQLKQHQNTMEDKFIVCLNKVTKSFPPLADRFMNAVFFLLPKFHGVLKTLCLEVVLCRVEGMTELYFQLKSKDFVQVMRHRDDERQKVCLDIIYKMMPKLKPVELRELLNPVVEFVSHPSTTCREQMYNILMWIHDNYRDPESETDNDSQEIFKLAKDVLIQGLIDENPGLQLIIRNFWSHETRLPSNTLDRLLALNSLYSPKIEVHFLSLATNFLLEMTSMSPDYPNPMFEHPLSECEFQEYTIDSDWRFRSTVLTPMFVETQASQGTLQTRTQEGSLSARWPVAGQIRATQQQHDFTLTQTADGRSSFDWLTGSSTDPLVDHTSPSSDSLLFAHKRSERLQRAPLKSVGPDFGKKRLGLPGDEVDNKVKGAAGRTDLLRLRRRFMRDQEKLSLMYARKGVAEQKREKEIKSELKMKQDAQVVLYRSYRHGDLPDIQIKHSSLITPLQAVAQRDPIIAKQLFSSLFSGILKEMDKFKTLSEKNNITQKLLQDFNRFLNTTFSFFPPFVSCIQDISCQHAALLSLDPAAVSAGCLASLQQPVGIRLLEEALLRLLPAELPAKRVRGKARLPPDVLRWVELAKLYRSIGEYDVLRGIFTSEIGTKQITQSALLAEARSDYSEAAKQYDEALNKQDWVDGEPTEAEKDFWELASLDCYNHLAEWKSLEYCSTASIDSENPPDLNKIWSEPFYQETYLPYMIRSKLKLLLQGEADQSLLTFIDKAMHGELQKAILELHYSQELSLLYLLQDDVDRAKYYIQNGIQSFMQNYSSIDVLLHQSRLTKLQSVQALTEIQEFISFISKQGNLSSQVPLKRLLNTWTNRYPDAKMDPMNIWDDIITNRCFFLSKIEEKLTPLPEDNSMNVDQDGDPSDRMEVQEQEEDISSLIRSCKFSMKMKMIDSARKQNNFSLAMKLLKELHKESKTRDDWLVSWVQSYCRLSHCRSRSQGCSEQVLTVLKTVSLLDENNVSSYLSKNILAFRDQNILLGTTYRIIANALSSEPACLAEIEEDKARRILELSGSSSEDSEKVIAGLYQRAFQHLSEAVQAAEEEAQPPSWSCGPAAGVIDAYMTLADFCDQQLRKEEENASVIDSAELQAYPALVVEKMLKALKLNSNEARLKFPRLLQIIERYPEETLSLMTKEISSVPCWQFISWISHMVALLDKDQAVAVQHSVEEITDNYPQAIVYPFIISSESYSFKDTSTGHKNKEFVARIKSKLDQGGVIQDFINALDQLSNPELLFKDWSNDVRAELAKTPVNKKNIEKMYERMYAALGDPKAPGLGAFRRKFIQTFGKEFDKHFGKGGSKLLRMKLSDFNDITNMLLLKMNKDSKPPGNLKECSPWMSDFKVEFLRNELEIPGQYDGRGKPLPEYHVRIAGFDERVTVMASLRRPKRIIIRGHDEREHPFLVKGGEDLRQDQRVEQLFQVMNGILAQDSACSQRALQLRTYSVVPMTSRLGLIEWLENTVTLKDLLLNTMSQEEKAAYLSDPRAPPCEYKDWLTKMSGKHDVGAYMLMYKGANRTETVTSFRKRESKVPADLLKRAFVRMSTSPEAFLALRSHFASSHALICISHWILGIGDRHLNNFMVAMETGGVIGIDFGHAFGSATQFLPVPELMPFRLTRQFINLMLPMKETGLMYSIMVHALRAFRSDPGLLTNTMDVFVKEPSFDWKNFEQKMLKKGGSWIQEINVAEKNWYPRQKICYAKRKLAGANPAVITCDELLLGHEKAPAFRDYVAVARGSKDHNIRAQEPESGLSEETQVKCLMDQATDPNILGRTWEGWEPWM

Row | IC50 [nM] | SMILES
41 | 84 | CCN(CC)CC(=O)Nc1ccc(-c2cccc3c(=O)cc(N4CCOCC4)oc23)c2sc3ccccc3c12
42 | 15 | O=C(CN1CCN(c2ccc(F)cc2)CC1)Nc1ccc(-c2cccc3c(=O)cc(N4CCOCC4)oc23)c2sc3ccccc3c12
43 | 9 | C[C@@H]1CN(CCC(=O)Nc2ccc(-c3cccc4c(=O)cc(N5CCOCC5)oc34)c3sc4ccccc4c23)C[C@H](C)O1
44 | 31 | CCN(CCC(=O)Nc1ccc(-c2cccc3c(=O)cc(N4CCOCC4)oc23)c2sc3ccccc3c12)Cc1ccncc1
45 | 2 | COC(=O)[C@H](CO)NCCOc1ccc(-c2cccc3c(=O)cc(N4CCOCC4)oc23)c2sc3ccccc3c12
46 | 22 | NCCNCCC(=O)Nc1ccc(-c2cccc3c(=O)cc(N4CCOCC4)oc23)c2sc3ccccc3c12
47 | 13 | CN1CCCC1CCNCCC(=O)Nc1ccc(-c2cccc3c(=O)cc(N4CCOCC4)oc23)c2sc3ccccc3c12 (stereo not given)
48 | 37 | O=C(CCN1CCCCC1)Nc1ccc(-c2cccc3c(=O)cc(N4CCOCC4)oc23)c2sc3ccccc3c12
49 | 6 | O=C(CN(CCO)CCO)Nc1ccc(-c2cccc3c(=O)cc(N4CCOCC4)oc23)c2sc3ccccc3c12
50 | 29 | O=C(CCN1CCN(CCOCCO)CC1)Nc1ccc(-c2cccc3c(=O)cc(N4CCOCC4)oc23)c2sc3ccccc3c12
51 | 20 | O=c1cc(N2CCOCC2)oc2c(-c3ccc(OCCN4CCCCC4)c4c3sc3ccccc34)cccc12
52 | 18 | O=C(CCN1CCN(c2ncccn2)CC1)Nc1ccc(-c2cccc3c(=O)cc(N4CCOCC4)oc23)c2sc3ccccc3c12
53 | 22 | O=C(CN1CCCNCC1)Nc1ccc(-c2cccc3c(=O)cc(N4CCOCC4)oc23)c2sc3ccccc3c12
54 | 24 | O=C(CN1CCNCC1)Nc1ccc(-c2cccc3c(=O)cc(N4CCOCC4)oc23)c2sc3ccccc3c12
55 | 16 | CC(C)N1CCN(C(=O)COc2ccc(-c3cccc4c(=O)cc(N5CCOCC5)oc34)c3sc4ccccc4c23)CC1
56 | 6 | O=C(CCNCCN1CCOCC1)Nc1ccc(-c2cccc3c(=O)cc(N4CCOCC4)oc23)c2sc3ccccc3c12
57 | 29 | O=C(CCN1CCN(CCO)CC1)Nc1ccc(-c2cccc3c(=O)cc(N4CCOCC4)oc23)c2sc3ccccc3c12
58 | 7 | O=C(CN1CCN(c2ccccn2)CC1)Nc1ccc(-c2cccc3c(=O)cc(N4CCOCC4)oc23)c2sc3ccccc3c12
59 | 5 | CC(=O)N1CCN(CC(=O)Nc2ccc(-c3cccc4c(=O)cc(N5CCOCC5)oc34)c3sc4ccccc4c23)CC1
60 | 33 | O=C(CCNCCN1CCCCC1)Nc1ccc(-c2cccc3c(=O)cc(N4CCOCC4)oc23)c2sc3ccccc3c12
